# Test results as given in ChEMBL document CHEMBL3865784 (Eur J Med Chem, 2016).
# pIC50: −log10 of the molar value. Calls of active or inactive are those of the source. The calls are words filed in the database; no cut-off is given here.
# Assays:
# PC-3 [1] = test: Induction of apoptosis in human PC3 cells assessed as externalization of phosphatidylserine on cell surface by measuring late apoptotic cells at 5 uM pretreated with NAC measured after 6 hrs by Annexin-V/FITC/PI staining by flow cytometry (reference value: 0%); format: functional
# [2] = Cytotoxicity against human MDA-MB-435 cells overexpressing NQO1 assessed as reduction in cell viability after 72 hrs by MTT assay; format: functional, cell-based; settings: MDA-MB-435, 72 h
# Method in brief: (§1)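 Cancer lines from NCI, grown in RPMI 1640 with 10% FBS, 2 mM L-glutamine, penicillin/streptomycin, 37 °C, 5% CO2; seeded 0.1 × 10^6 cells/well (HL-60) or 0.7 × 10^5 cells/well (solid tumours). Compounds in DMSO, final 0.1% v/v; DMSO vehicle as negative control.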
# PC-3 [3] = test: Induction of apoptosis in human PC3 cells assessed as externalization of phosphatidylserine on cell surface by measuring late apoptotic cells at 5 uM cotreated with NQO1 inhibitor dicoumarol measured after 6 hrs by Annexin-V/FITC/PI staining by flow cytometry (reference value: 0%); format: functional; design: scale not given: the % may be the effect or the level left
# [4] = Cytotoxicity against NQO1-deficient chinese hamster V79 cells assessed as reduction in cell viability after 72 hrs by MTT assay; format: toxicity, cell-based, Cricetulus griseus; settings: for pIC50: v79
# [5] = Cytotoxicity against human SF295 cells overexpressing NQO1 assessed as reduction in cell viability after 72 hrs by MTT assay; format: functional, cell-based; settings: SF-295, 72 h
# [6] = Cytotoxicity against NQO1-deficient human PBMC assessed as reduction in cell viability after 72 hrs by MTT assay; format: toxicity, cell-based; settings: for pIC50: pbmc
# Mus musculus = organism: Mus musculus; test: (§2) Cytotoxicity against NQO1-deficient mouse L929 cells assessed as reduction in cell viability after 72 hrs by MTT assay; format: toxicity, cell-based; settings: l929
# PC-3 [7] = test: Induction of apoptosis in human PC3 cells assessed as externalization of phosphatidylserine on cell surface by measuring early apoptotic cells at 5 uM pretreated with NAC measured after 6 hrs by Annexin-V/FITC/PI staining by flow cytometry (reference value: 0.93 +/- 0.05%); format: functional
# PC-3 [8] = test: Induction of apoptosis in human PC3 cells assessed as externalization of phosphatidylserine on cell surface by measuring early apoptotic cells at 5 uM cotreated with NQO1 inhibitor dicoumarol measured after 6 hrs by Annexin-V/FITC/PI staining by flow cytometry (reference value: 0.93 +/- 0.05%); format: functional; design: scale not given: the % may be the effect or the level left
# [9] = Cytotoxicity against NQO1-deficient human HL60 cells assessed as reduction in cell viability after 72 hrs by MTT assay; format: functional, cell-based; settings: HL-60, 72 h; method in brief: as §1
# [10] = Cytotoxicity against human PC3 cells overexpressing NQO1 assessed as reduction in cell viability after 72 hrs by MTT assay; format: functional, cell-based; settings: PC-3, 72 h
# PC-3 [11] = test: Induction of apoptosis in human PC3 cells assessed as externalization of phosphatidylserine on cell surface by measuring early apoptotic cells at 5 uM after 6 hrs by Annexin-V/FITC/PI staining by flow cytometry (reference value: 0.93 +/- 0.05%); format: functional
# [12] = Cytotoxicity against human OVCAR8 cells overexpressing NQO1 assessed as reduction in cell viability after 72 hrs by MTT assay; format: functional, cell-based; settings: OVCAR-8, 72 h; method in brief: as §1
# [13] = Cytotoxicity against human HCT116 cells expressing NQO1 assessed as reduction in cell viability after 72 hrs by MTT assay; format: functional, cell-based; settings: HCT-116, 72 h; method in brief: as §1
# [14] = as §2; format: toxicity, cell-based; settings: mouse, NQO1-deficient L929 cells
# SF-295 [15] = test: Selectivity index, ratio of IC50 for NQO1-deficient chinese hamster V79 cells to IC50 for human SF295 cells overexpressing NQO1
# Method in brief: (§3)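 Selectivity index is IC50 in the normal cells divided by IC50 in the cancer line. Normal cells: V79 and L929 in DMEM, PBMC in RPMI with phytohaemagglutinin. Cancer lines in RPMI with 10% FBS, seeded at 0.1 × 10^6 (HL-60) or 0.7 × 10^5 cells/well (solid tumors). Absorbance 550 nm; nonlinear regression.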
# HL-60 [16] = test: Selectivity index, ratio of IC50 for NQO1-deficient chinese hamster V79 cells to IC50 for NQO1-deficient human HL60 cells; format: functional; method in brief: as §3
# HCT-116 [17] = test: Selectivity index, ratio of IC50 for NQO1-deficient mouse L929 cells to IC50 for human HCT116 cells expressing NQO1
# Method in brief: as §3, with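 “line. All IC50s come from 72 h MTT assays.” for “line.”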
# OVCAR-8 [18] = test: Selectivity index, ratio of IC50 for NQO1-deficient human PBMC to IC50 for human OVCAR8 cells overexpressing NQO1
# Method in brief: as §3, with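 “line. All IC50s come from 72 h MTT assays.” for “line.”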
# HCT-116 [19] = test: Selectivity index, ratio of IC50 for NQO1-deficient human PBMC to IC50 for human HCT116 cells expressing NQO1
# Method in brief: as §3, with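 “line. All IC50s come from 72 h MTT assays.” for “line.”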
# HL-60 [20] = test: Selectivity index, ratio of IC50 for NQO1-deficient human PBMC to IC50 for NQO1-deficient human HL60 cells; method in brief: as §3
# L929 [21] = test: Selectivity index, ratio of IC50 for NQO1-deficient mouse L929 cells to IC50 for human PC3 cells overexpressing NQO1; method in brief: as §3
# L929 [22] = test: Selectivity index, ratio of IC50 for NQO1-deficient mouse L929 cells to IC50 for NQO1-deficient human HL60 cells; format: functional; method in brief: as §3
# V79 [23] = test: Selectivity index, ratio of IC50 for NQO1-deficient chinese hamster V79 cells to IC50 for human MDA-MB-435 cells overexpressing NQO1; method in brief: as §3
# SF-295 [24] = test: Selectivity index, ratio of IC50 for NQO1-deficient human PBMC to IC50 for human SF295 cells overexpressing NQO1; method in brief: as §3
# OVCAR-8 [25] = test: Selectivity index, ratio of IC50 for NQO1-deficient chinese hamster V79 cells to IC50 for human OVCAR8 cells overexpressing NQO1
# Method in brief: as §3, with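 “line. All IC50s come from 72 h MTT assays.” for “line.”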
# L929 [26] = test: Selectivity index, ratio of IC50 for NQO1-deficient mouse L929 cells to IC50 for human SF295 cells overexpressing NQO1; method in brief: as §3
# HCT-116 [27] = test: Selectivity index, ratio of IC50 for NQO1-deficient chinese hamster V79 cells to IC50 for human HCT116 cells expressing NQO1
# Method in brief: as §3, with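 “line. All IC50s come from 72 h MTT assays.” for “line.”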
# V79 [28] = test: Selectivity index, ratio of IC50 for NQO1-deficient chinese hamster V79 cells to IC50 for human PC3 cells overexpressing NQO1; method in brief: as §3
# L929 [29] = test: Selectivity index, ratio of IC50 for NQO1-deficient mouse L929 cells to IC50 for human MDA-MB-435 cells overexpressing NQO1; method in brief: as §3
# [30] = Selectivity index, ratio of IC50 for NQO1-deficient human PBMC to IC50 for human MDA-MB-435 cells overexpressing NQO1; method in brief: as §3
# L929 [31] = test: Selectivity index, ratio of IC50 for NQO1-deficient mouse L929 cells to IC50 for human OVCAR8 cells overexpressing NQO1; method in brief: as §3
# PC-3 [32] = test: Selectivity index, ratio of IC50 for NQO1-deficient human PBMC to IC50 for human PC3 cells overexpressing NQO1; method in brief: as §3
# PC-3 [33] = test: Induction of apoptosis in human PC3 cells assessed as externalization of phosphatidylserine on cell surface by measuring late apoptotic cells at 5 uM after 6 hrs by Annexin-V/FITC/PI staining by flow cytometry (reference value: 0%); format: functional
# [34] = target: NAD(P)H dehydrogenase [quinone] 1 (Homo sapiens) (UniProt P15559); test: Activation of NQO1 in human PC3 cells assessed as induction of ROS generation at 5 uM after 1 hr by H2DCFDA probe based flow cytometric analysis; format: cell-based; settings: PC-3
# Sequence of NAD(P)H dehydrogenase [quinone] 1 (Homo sapiens) (P15559 whole entry): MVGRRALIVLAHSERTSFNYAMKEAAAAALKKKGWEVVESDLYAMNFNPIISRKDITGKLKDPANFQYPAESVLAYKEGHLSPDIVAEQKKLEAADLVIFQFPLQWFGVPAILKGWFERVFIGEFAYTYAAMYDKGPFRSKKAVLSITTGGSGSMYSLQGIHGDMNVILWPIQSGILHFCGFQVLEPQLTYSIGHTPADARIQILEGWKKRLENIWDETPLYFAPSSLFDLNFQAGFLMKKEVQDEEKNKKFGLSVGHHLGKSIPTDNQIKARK
SMILES,Activity (PC-3 [1]),pIC50 [2],Activity (PC-3 [3]),pIC50 [4],pIC50 [5],pIC50 [6],pIC50 (Mus musculus),Activity (PC-3 [7]),Activity (PC-3 [8]),pIC50 [9],pIC50 [10],Activity (PC-3 [11]),pIC50 [12],pIC50 [13],Ratio IC50 (HL-60 [16]),Ratio IC50 (HCT-116 [17]),Ratio IC50 (OVCAR-8 [18]),Ratio IC50 (HCT-116 [19]),Ratio IC50 (HL-60 [20]),Activity (PC-3 [33]),also measured
CC1(C)OC2=C(C(=O)C(=O)c3ccccc32)C1n1cc(C[Se]c2ccccc2)nn1 (configuration not stated),0%,5.97,0%,5.58,5.88,5.75,5.64,1.12%,1.26%,5.89,5.61,15.07%,5.65,,,,,,,,
COc1cccc2c1C(=O)c1c(O)c3c(c(O)c1C2=O)C[C@@](O)(C(=O)CO)C[C@@H]3O[C@H]1C[C@H](N)[C@H](O)[C@H](C)O1 [DOXORUBICIN],,6.02,,,,,,,,,,,6.39,6.82,,,,,,,"IC50 at 72 h ([4]; Chinese hamster, NQO1-deficient V79 cells): 280 nM; IC50 at 72 h ([6]; human): 550 nM; IC50 at 72 h [14]: 230 nM"
CC1(C)OC2=C(C(=O)c3ccccc3C2=O)C1Nc1cccc(-c2cn(C[Se]c3ccccc3)nn2)c1 (configuration not stated),,6.06,,5.42,5.97,5.48,5.47,,,5.97,5.77,,6.17,5.89,3.5,2.6,4.8,2.6,3,,Ratio IC50 (SF-295 [15]): 3.5; Ratio IC50 (L929 [21]): 1.9; Ratio IC50 (L929 [22]): 3.1; Ratio IC50 (V79 [23]): 4.2; Ratio IC50 (SF-295 [24]): 3; Ratio IC50 (OVCAR-8 [25]): 5.5; Ratio IC50 (L929 [26]): 3.1; Ratio IC50 (HCT-116 [27]): 2.9; Ratio IC50 (V79 [28]): 2.2; Ratio IC50 (L929 [29]): 3.8; Ratio IC50 [30]: 3.7; Ratio IC50 (L929 [31]): 4.9; Ratio IC50 (PC-3 [32]): 1.9
CC(=O)N[C@@H](CS)C(=O)O [ACETYLCYSTEINE],,,,,,,,,,,,0.87%,,,,,,,,0%,
O=c1oc2ccccc2c(O)c1Cc1c(O)c2ccccc2oc1=O [DICUMAROL],,,,,,,,,,,,0.95%,,,,,,,,0%,
CC1(C)OC2=C(C(=O)C(=O)c3ccccc32)C1Nc1cccc(-c2cn(C[Se]c3ccccc3)nn2)c1 (configuration not stated),0%,6.64,0%,5.95,6.47,5.86,6.03,0.89%,0.91%,7.15,6.42,16.61%,6.70,6.85,16.1,6.7,6.9,9.9,19.8,3.27%,Ratio IC50 (L929 [21]): 2.4; Ratio IC50 (L929 [22]): 13.4; Ratio IC50 (V79 [23]): 4.9; Ratio IC50 (OVCAR-8 [25]): 5.6; Activity [34]: Active; Ratio IC50 (L929 [26]): 2.7; Ratio IC50 (HCT-116 [27]): 8; Ratio IC50 (V79 [28]): 2.9; Ratio IC50 (L929 [29]): 4; Ratio IC50 [30]: 6; Ratio IC50 (L929 [31]): 4.7; Ratio IC50 (PC-3 [32]): 3.6
